# Measured values from different studies.
# Lines come from different studies, so protocols differ.
# Target: Leukocyte tyrosine kinase receptor (LTK, Homo sapiens, UniProt P29376)
Compound,effect on,method,concentration,remaining binding [%]
COc1cnc(Nc2cccc(S(N)(=O)=O)c2)nc1N1CCN(c2ccccc2)C(=O)C1,binding,competition with immobilised ligand,1 µM,91
N[C@@H]1CCN(c2nccc(-c3cnn4ncccc34)n2)C1,binding,,1 µM,100
CC(C)CC(=O)N1CCc2nc(-c3ccc(Br)cc3)nc(N(C)Cc3ccccc3)c2C1,cell-free assay,competition with immobilised ligand,0.1 µM,91
O=C(NCCCN1CCOCC1)c1ccc(Nc2ncc(Cl)c(-c3ccc(Cl)s3)n2)cc1,binding,competition with immobilised ligand,1 µM,100
O=C(NS(=O)(=O)c1ccc(NCC2CCOCC2)c([N+](=O)[O-])c1)c1ccc(N2CCN(Cc3ccc(C(F)(F)F)cc3-c3ccc(Cl)cc3)CC2)cc1Oc1cnc2[nH]ccc2c1,cell-free assay,competition with immobilised ligand,1 µM,100
c1cnn2ncc(-c3ccnc(N4CCC45COC5)n3)c2c1,binding,,1 µM,98
COc1ccc2c(c1)O[C@H](c1ccc(OC)c(OC)c1)C[C@@H]2NC(=O)C1(c2ccc3c(c2)OC(F)(F)O3)CC1,cell-free assay,competition with immobilised ligand,1 µM,100
Cc1cc(-c2cc(C(F)(F)F)ccc2O[C@H]2C[C@@]2(CNS(=O)(=O)c2ccc([N+](=O)[O-])cc2)c2ccc(F)cc2F)[nH]n1,cell-free assay,competition with immobilised ligand,0.3 µM,6.9
O=C(NCCCN1CCOCC1)c1ccc(Nc2nccc(-c3cc4ccccc4s3)n2)cc1,binding,competition with immobilised ligand,1 µM,100
Cc1nc(Cc2cccc(C(F)(F)F)c2)sc1-c1ccc(C(N)=O)nc1,cell-free assay,competition with immobilised ligand,1 µM,100
C[C@H]1CCN(c2nccc(-c3cnn4ncccc34)n2)C1,binding,,1 µM,91
CCN1CCN(Cc2ccc(C(=O)Nc3ccc(C)c(Oc4ccc5c(c4)CC(=O)N5)c3)cc2C(F)(F)F)CC1,binding,competition with immobilised ligand,1 µM,100
COc1ccc2cc(OCC3(C(=O)O)CN(C(=O)c4ccc(F)cc4)C3)ccc2c1,cell-free assay,competition with immobilised ligand,1 µM,100
CN(C)c1nccc(-c2cnn3ncccc23)n1,binding,,1 µM,92
CNC(=O)[C@@H]1CC[C@@H](n2c(-c3ccc4cnccc4c3)nc3ccc(C(=O)NCc4cccc(C(N)=O)c4)cc32)C1,binding,competition with immobilised ligand,1 µM,89
CC(=O)C1=C(C)N(c2cccc(C(F)(F)F)c2)C(=O)N[C@@H]1c1ccc(C#N)nc1,cell-free assay,competition with immobilised ligand,1 µM,92.6
CC1CCCN1c1nccc(-c2cnn3ncccc23)n1 (stereo not shown),binding,,1 µM,100
O=C(Nc1c[nH]nc1C(=O)NC1CCNCC1)c1cc(F)cc(F)c1,binding,competition with immobilised ligand,1 µM,74
CN(c1nccc(-c2cnn3ncccc23)n1)C1CC1,binding,,1 µM,100
Cc1cnc(Nc2ccc(C(=O)N3CCC(N4CCCC4)CC3)cc2)nc1-c1cc2ccccc2s1,binding,competition with immobilised ligand,1 µM,85
FC(F)(F)Oc1cccc(-c2cnc3ccc(-c4ccncc4)nn23)c1,cell-free assay,competition with immobilised ligand,5 µM,100
c1cncc(-c2cccc(Nc3nccc(NC4CCCCC4)n3)c2)c1,binding,competition with immobilised ligand,10 µM,68
